The source of these data is the array DNA melting data of Ke et al. (doi:10.1101/2024.01.08.574731).

Series [1] can be described thus: folding enthalpy; higher = less favourable; fluorescence melt of hairpins on a sequencing array, two-state fit. The following applies: sodium 0.088 M. Summed up:
(§1)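 Melting temperature and folding enthalpy were obtained by bootstrapped two-state fitting. Fits used Cy3 fluorescence of library hairpins with annealed Cy3 and quencher oligos on a sequenced MiSeq flow cell, imaged in 50 mM Na-HEPES pH 8.0, 25 mM NaCl in 2.5 °C steps up to 60 °C and normalised to pre-quench Cy3 and control constructs. Four replicates were combined by inverse-variance weighting, and fitted temperatures were raised by 9.35 °C to match UV melts.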

Series [2] is described as follows: melting temperature; fluorescence melt of hairpins on a sequencing array, two-state fit, raised by 9.35 °C to match UV melts. The settings on record: sodium 0.088 M. Summed up:
as §1

As to GAGCGCACGAAAGTGCTC (((..(((....)))))), in series [1], the folding enthalpy was -8.27 kcal/mol. Further, the Tm in series [2] was found to be 38.1 °C.

In the case of GAGCGCCGAAAGGCCCTC (((.(((....))).))), the folding enthalpy in series [1] was -15.4 kcal/mol. Besides, the Tm in series [2] was found to be 47.6 °C.

Regarding GAGCGCGAAAGCGACTC ((((((....))).))), the folding enthalpy in series [1] is -16.9 kcal/mol. In series [2], the Tm turned out to be 60.3 °C.

In the case of GAGCGCGAAAGCGGGCTC ((((((....)))..))), the folding enthalpy in series [1] is -16.2 kcal/mol. Also, in series [2], the Tm turned out to be 67.9 °C.

GAGCGCGAAAGCGTGCTC ((((((....)))..))): the folding enthalpy in series [1] was -17.1 kcal/mol. Besides, the Tm in series [2] worked out at 56.4 °C.

Take GAGCGCGGAAACGCACCC (.(.(((....))).).): the folding enthalpy in series [1] is -7.47 kcal/mol. Also, in series [2], the Tm is 31.7 °C.

Consider GAGCGGGGAAACCCACTC (((.(((....))).))), for which the folding enthalpy in series [1] is -28.4 kcal/mol. For the same sequence, the Tm in series [2] is 46.2 °C.

Consider GAGCGGGGAAACCCGTTC ((.((((....)))).)), for which the folding enthalpy in series [1] is -20.1 kcal/mol. Besides, in series [2], the Tm came out at 53 °C.

In the case of GAGCGTACGAAAGTACTC (((..(((....)))))), the folding enthalpy in series [1] was -13.4 kcal/mol. Further, the Tm in series [2] came to 27 °C.

With GAGCGTGGAAACGTGCTC ((((..(....)..)))), the folding enthalpy in series [1] is -19.3 kcal/mol. In addition, the Tm in series [2] was 47.6 °C.

In the case of GAGCTACGAAAGTACCTC (((.(((....))).))), the folding enthalpy in series [1] is -19 kcal/mol. In addition, the Tm in series [2] came to 30.6 °C.

Take GAGCTAGGAAACTAGCTC (((((((....))))))): in series [1], the folding enthalpy was -37.9 kcal/mol. Besides, in series [2], the Tm worked out at 62.4 °C.

GAGCTCCGAAAGGAACTC (((.(((....))).))): the folding enthalpy in series [1] is -27.5 kcal/mol. For the same sequence, in series [2], the Tm was determined as 50.6 °C.

Regarding GAGCTCCGAAAGGACCTC (((.(((....))).))), the folding enthalpy in series [1] is -20.2 kcal/mol. Further, the Tm in series [2] was 38.1 °C.

Consider GAGCTCGGAAACGGGTTC ((.(.((....)).).)), for which the folding enthalpy in series [1] was -14.2 kcal/mol. The Tm in series [2] came to 42.3 °C.

Consider GAGCTGGAAACAGCTC ((((((....)))))), for which the folding enthalpy in series [1] is -26 kcal/mol. In addition, the Tm in series [2] was 67.6 °C.

With GAGCTTGGAAACAGGCTC ((((.((....)).)))), the folding enthalpy in series [1] was -45 kcal/mol. Besides, the Tm in series [2] is 49.3 °C.

As to GAGCTTGGAAACGAGCTC (((((.(....).))))), the folding enthalpy in series [1] was -45.1 kcal/mol. Besides, in series [2], the Tm stood at 53.4 °C.

Consider GAGGAAGCGAAAGCTCTC (((..(((....)))))), for which the folding enthalpy in series [1] is -13.7 kcal/mol. Also, in series [2], the Tm was 35.4 °C.

With GAGGACACGAAAGTGCTC (((..(((....)))))), the folding enthalpy in series [1] is -14.4 kcal/mol. The Tm in series [2] was found to be 35.9 °C.

Turning to GAGGACCGAAAGGTACTC (((.(((....))).))), the folding enthalpy in series [1] was -33.4 kcal/mol. Moreover, in series [2], the Tm worked out at 64.9 °C.

For GAGGACCGAAAGGTGCTC (((.(((....))).))), the folding enthalpy in series [1] was -32.2 kcal/mol. Moreover, in series [2], the Tm came to 60.4 °C.

With GAGGACGAAAGTCACTC ((((((....))).))), in series [1], the folding enthalpy is -17.9 kcal/mol. Moreover, the Tm in series [2] was 43.1 °C.

Consider GAGGACGAAAGTCGCCTC ((((((....)))..))), for which the folding enthalpy in series [1] was -14.9 kcal/mol. Further, the Tm in series [2] amounted to 38.9 °C.

Regarding GAGGACGAAAGTCTCTC ((((((....))).))), in series [1], the folding enthalpy is -18 kcal/mol. For the same sequence, the Tm in series [2] came to 46.5 °C.

As to GAGGACGAAAGTCTTCTC ((((((....)))..))), in series [1], the folding enthalpy is -23 kcal/mol. For the same sequence, the Tm in series [2] was 48 °C.

With GAGGACGGAAACATCCTC (((((.(....).))))), the folding enthalpy in series [1] is -26.7 kcal/mol. In addition, the Tm in series [2] amounted to 38.3 °C.

Turning to GAGGACGGAAACGCCCTC ((((.((....)).)))), the folding enthalpy in series [1] was -47.2 kcal/mol. In series [2], the Tm is 51.7 °C.

Regarding GAGGAGGGAAACCTCTTC ((.((((....)))).)), the folding enthalpy in series [1] was -27.7 kcal/mol. Further, the Tm in series [2] amounted to 47.8 °C.

With GAGGATGAAAATCCTC ((((((....)))))), in series [1], the folding enthalpy is -37 kcal/mol. Besides, the Tm in series [2] was determined as 54.7 °C.

In the case of GAGGATGGAAACACCCTC ((((.((....)).)))), in series [1], the folding enthalpy was -32.6 kcal/mol. For the same sequence, in series [2], the Tm came to 38.1 °C.

Take GAGGCAACGAAAGTTCTC (((..(((....)))))): in series [1], the folding enthalpy was -11.3 kcal/mol. Further, the Tm in series [2] amounted to 24.4 °C.

Take GAGGCACGAAAGTGCTC (((.(((....)))))): the folding enthalpy in series [1] was -9.34 kcal/mol. Also, in series [2], the Tm came out at 45.9 °C.

Consider GAGGCAGGAAACCGCCTC (((((.(....).))))), for which the folding enthalpy in series [1] was -33.2 kcal/mol. Moreover, the Tm in series [2] turned out to be 54.9 °C.

For GAGGCCGAAAGGCAGCTC ((((((....)))..))), the folding enthalpy in series [1] was -13.7 kcal/mol. In addition, the Tm in series [2] is 50.6 °C.

On to GAGGCCGAAAGGCCCCTC ((((((....)))..))), for which the folding enthalpy in series [1] is -9.61 kcal/mol. The Tm in series [2] worked out at 49.7 °C.
